From ChEMBL document CHEMBL4024767, “Structure-Guided Discovery of Novel, Potent, and Orally Bioavailable Inhibitors of Lipoprotein-Associated Phospholipase A2” (J Med Chem, 2017) come the findings set out here.

Experiment [1] in a line: Inhibition of recombinant human full length GST-tagged group-7B PLA2 expressed in Escherichia coli Rosetta(DE3) pLysS using 2-thio-PAF as substrate preincubated for 30 min followed by substrate addition measured every minute for 10 mins by DNTB reagent based assay. The gist of the method:
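Recombinant PLA2-VIIB purified in-house, preincubated 30 min at room temperature with compound and DTNB (10 µL of 2 mM). Substrate solution (50 µM 2-thio-PAF, 50 mM Tris pH 7.2, 1 mM EGTA) then added and absorbance read at 412 nm. IC50 determined.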

Experiment [2] deals with T1, Platelet-activating factor acetylhydrolase (Rattus norvegicus) (UniProt A6JJ35).
T1 sequence (whole entry): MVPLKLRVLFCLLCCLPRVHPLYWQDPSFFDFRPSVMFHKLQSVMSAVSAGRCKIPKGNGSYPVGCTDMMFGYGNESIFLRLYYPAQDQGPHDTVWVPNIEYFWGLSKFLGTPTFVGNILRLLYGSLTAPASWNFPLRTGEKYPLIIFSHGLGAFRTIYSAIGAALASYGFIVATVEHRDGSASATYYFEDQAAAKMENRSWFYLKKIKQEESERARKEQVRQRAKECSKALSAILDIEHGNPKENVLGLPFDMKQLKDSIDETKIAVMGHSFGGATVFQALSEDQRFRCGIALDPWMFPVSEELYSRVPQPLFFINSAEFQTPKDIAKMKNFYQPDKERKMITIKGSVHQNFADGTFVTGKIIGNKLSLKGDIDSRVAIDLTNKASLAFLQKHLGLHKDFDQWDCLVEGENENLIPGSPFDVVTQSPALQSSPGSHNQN
Description: Inhibition of Lp-PLA2 in rat plasma at 50 nM using 2-thio-PAF as substrate preincubated for 30 min followed by substrate addition measured every minute for 10 mins by DNTB reagent based assay relative to control. The gist of the method: (§1)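 Rat plasma added directly as enzyme source and preincubated 30 min at room temperature with inhibitor at 250 or 50 nM and DTNB (10 µL of 2 mM). Reaction started with substrate solution: 50 µM 2-thio-PAF, 50 mM Tris pH 7.2, 1 mM EGTA. Thiol release read at 412 nm; percent inhibition calculated.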

In experiment [3] the target is T1, Platelet-activating factor acetylhydrolase (Rattus norvegicus). Description: Inhibition of Lp-PLA2 in rat plasma at 250 nM using 2-thio-PAF as substrate preincubated for 30 min followed by substrate addition measured every minute for 10 mins by DNTB reagent based assay by DNTB reagent based assay relative to control. The gist of the method:
as §1

For experiment [4], the species on record is Rattus norvegicus. The conditions noted are these: Sprague-Dawley, 25 mg/kg.
The species named for experiment [5] is Rattus norvegicus. The conditions noted are these: Sprague-Dawley, 25 mg/kg. This is another data set of the same source.
For experiment [6], the species on record is Rattus norvegicus. The note with it: Sprague-Dawley, 25 mg/kg. This is another data set of the same source.
In experiment [7] the target is T2, Platelet-activating factor acetylhydrolase (Homo sapiens, UniProt Q13093).
T2 sequence (Q13093 whole entry): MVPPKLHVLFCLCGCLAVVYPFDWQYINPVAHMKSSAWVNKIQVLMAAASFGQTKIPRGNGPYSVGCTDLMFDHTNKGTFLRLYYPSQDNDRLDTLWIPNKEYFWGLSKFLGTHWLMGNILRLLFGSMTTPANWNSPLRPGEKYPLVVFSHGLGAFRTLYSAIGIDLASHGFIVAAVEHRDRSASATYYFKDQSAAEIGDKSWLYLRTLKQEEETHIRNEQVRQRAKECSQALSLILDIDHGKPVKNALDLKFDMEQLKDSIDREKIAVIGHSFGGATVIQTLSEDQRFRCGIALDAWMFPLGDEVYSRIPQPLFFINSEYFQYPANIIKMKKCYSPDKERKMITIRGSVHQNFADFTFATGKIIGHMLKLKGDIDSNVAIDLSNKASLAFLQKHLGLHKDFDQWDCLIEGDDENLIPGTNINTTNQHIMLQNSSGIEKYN
As to the kind of experiment: Inhibition of human recombinant GST-tagged Lp-PLA2 (47 to 429 residues) expressed in Escherichia coli Rosetta(DE3) pLysS using 2-thio-PAF as substrate preincubated for 30 min followed by substrate addition measured every minute for 10 mins by DNTB reagent based assay.

The target in experiment [8] is T3, Platelet-activating factor acetylhydrolase (Homo sapiens) (UniProt Q13093).
T3 sequence (whole entry): T2 sequence (Q13093 whole entry)
The note with it: 1000 uM.

Experiment [9] is filed under the species Rattus norvegicus. The conditions noted are these: Sprague-Dawley, 3 mg/kg.

Activity calls are given as the source filed them. No cut-off for these calls is given here.

In the case of `CC(=O)Nc1ccc(S(=O)(=O)Nc2ccc(Oc3ccc(F)c(C(F)(F)F)c3)c(C#N)c2)cc1`, the IC50 (usually the concentration that inhibits the measured activity by half) in experiment [1] is > 25 µM. In addition, the inhibition (commonly the relative decrease from the control value, in per cent) in experiment [2] was 23%; in [3], 55%.
Taken in the same sequence, the figures for `N#Cc1cc(NS(=O)(=O)c2ccc(N3CCOCC3)cc2)ccc1Oc1ccc(Cl)c(C(F)(F)F)c1` were > 25 µM, 17% and 48%.
For the molecule `CC(=O)Nc1ccc(S(=O)(=O)Nc2ccc(Oc3ccc(C#N)c(C(F)(F)F)c3)c(C#N)c2)cc1`, the IC50 in experiment [1] is > 25 µM. Further, the inhibition was 11% in experiment [2] and 42% in [3].
For `CC(=O)Nc1ccc(S(=O)(=O)Nc2ccc(Oc3ccc(Cl)c(C(F)(F)F)c3)c(C#N)c2)cc1`, the IC50 in [1] was > 25 µM. Moreover, the inhibition in [2] was 32%; in experiment [3], 64%.
As to `N#Cc1cc(NS(=O)(=O)c2ccc(C(=O)O)cc2)ccc1Oc1ccc(Cl)c(C(F)(F)F)c1`, in experiment [1], the IC50 was > 25 µM. Besides, in the experiment filed under Rattus norvegicus [4], the inhibition result is “Active”. Further, the figures for the inhibition in experiment [2] and in experiment [3] were 31% and 67%, respectively. The inhibition entry in the experiment filed under Rattus norvegicus [5] is “inactive”.
In the case of `CC(=O)N(C)c1ccc(S(=O)(=O)Nc2ccc(Oc3ccc(Cl)c(C(F)(F)F)c3)c(C#N)c2)cc1`, the IC50 in experiment [1] was > 25 µM. For the same molecule, the inhibition stood at 15% in experiment [2] and 45% in [3].
In the case of `N#Cc1cc(NS(=O)(=O)c2ccc(NC(=O)N3CCOCC3)cc2)ccc1Oc1ccc(Cl)c(C(F)(F)F)c1`, the IC50 in experiment [1] was > 25 µM. Further, the inhibition in experiment [2] was determined as 27%; in experiment [3], 64%.
Regarding `N#Cc1cc(NS(=O)(=O)c2ccc(N)cc2)ccc1Oc1ccc(Cl)c(C(F)(F)F)c1`, the IC50 in [1] is > 25 µM. Besides, the inhibition was 33% in experiment [2] and 67% in [3]. Further, the inhibition entry in the experiment filed under Rattus norvegicus [6] is “Active”.
Regarding `N#Cc1cc(NS(=O)(=O)c2ccc(N3CCNCC3)cc2)ccc1Oc1ccc(Cl)c(C(F)(F)F)c1`, in [1], the IC50 was > 25 µM. Also, the results for the inhibition in experiment [2] and in experiment [3] were 31% and 68%, respectively.
Taken in the same sequence, the figures for `CC(=O)NCc1ccc(S(=O)(=O)Nc2ccc(Oc3ccc(Cl)c(C(F)(F)F)c3)c(C#N)c2)cc1` were > 25 µM, 51% and 80%.
As to `CS(=O)(=O)Nc1ccc(F)c(F)c1`, the IC50 in [7] came to 1000 µM. In addition, the inhibition in [8] was determined as 55%.
Take `CCN(CC)CCN(Cc1ccc(-c2ccc(C(F)(F)F)cc2)cc1)C(=O)Cn1c(SCc2ccc(F)cc2)nc(=O)c2c1CCC2` [DARAPLADIB]: the IC50 in experiment [1] was 2 µM. In addition, the inhibition entry in the experiment filed under Rattus norvegicus [9] was “Active”. In addition, the inhibition in experiment [2] was 98%; in experiment [3], 97%.
